Measured values reported in ChEMBL document CHEMBL1152398, “Labdane diterpenoid glycosides from Alpinia densespicata and their nitric oxide inhibitory activities in macrophages” (J Nat Prod, 2009).
The source made the active and inactive calls. No cut-off for these calls is given here.

Assays:
[1] = system: RAW264.7; experiment: Antiinflammatory activity in mouse RAW264.7 cells assessed as inhibition of LPS-induced nitric oxide production after 24 hrs by Griess reagent assay; assay type: functional, cell-based; settings: RAW264.7, 24 h
Outline: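 RAW264.7 murine macrophages grown in DMEM with 10% heat-inactivated FBS at 37 °C, 5% CO2. After 24 h, medium renewed; compounds added at 0, 1, 5, 10 or 20 µg/mL with LPS 1 µg/mL, then 24 h incubation. Supernatant nitrite measured with Griess reagent, absorbance 540 nm. Results given as percent of untreated control. Mean ± SD of three experiments, each in triplicate.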

[2] = system: KB; experiment: Cytotoxicity against human KB cells at 20 uM by modified MTT assay; assay type: functional, cell-based
[3] = system: WiDr; experiment: Cytotoxicity against human WiDr cells at 20 uM by modified MTT assay; assay type: functional, cell-based
[4] = system: Radical scavenging activity; experiment: Antioxidant activity assessed as DPPH radical scavenging activity after 30 mins by ELISA; assay type: functional
Outline: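 Sample (200-3.125 µg/mL) or quercetin (25-3.125 µg/mL), 120 µL, mixed with 30 µL of 0.75 mM DPPH in methanol. Shaken in the dark at room temperature for 30 min, then absorbance read at 517 nm. Methanol in place of sample served as negative control. ED50 is the concentration giving 50% reduction of DPPH radicals.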

[5] = Cytotoxicity against mouse RAW264.7 cells assessed as cell viability by modified MTT assay; assay type: cell-based; parameters: concentration or dose not given beside the values; settings: read-out: Activity
Outline: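 RAW264.7 cells after the same LPS (1 µg/mL) and compound (0-20 µg/mL) 24 h exposure used for NO measurement. MTT (5 mg/mL stock in PBS, 10 µL per 100 µL culture) added for 4 h at 37 °C. Formazan dissolved in DMSO and read at 550 nm. Untreated cells taken as 100% viability.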

[6] = system: HeLa; experiment: Cytotoxicity against human HeLa cells at 20 uM by modified MTT assay; assay type: functional, cell-based
[7] = system: Daoy; experiment: Cytotoxicity against human DaOY cells at 20 uM by modified MTT assay; assay type: functional, cell-based

SMILES | IC50 [1] [µM] | Activity [2] | Activity [3] | ED50 [4] | viability [5] [%] | Activity [6] | Activity [7]
C[C@@H]1O[C@@H](O[C@H]2[C@H](Oc3c(-c4ccc(O)c(O)c4)oc4cc(O)cc(O)c4c3=O)O[C@@H](C)[C@H](O)[C@H]2O)[C@H](O)[C@H](O)[C@H]1O | 32.9 | inactive | inactive | 16.6 µM | > 80 | inactive | inactive
C[C@@H]1O[C@@H](O[C@H]2C(Oc3c(-c4ccc(O)cc4)oc4cc(O)cc(O)c4c3=O)O[C@@H](C)[C@H](O)[C@H]2O)[C@H](O)[C@H](O)[C@H]1O (stereo partly specified) | 40.1 | inactive | inactive | – | > 80 | inactive | inactive
O=c1c(O)c(-c2ccc(O)cc2O)oc2cc(O[C@@H]3O[C@H](CO)[C@@H](O)[C@H](O)[C@H]3O)cc(O)c12 | 39.1 | inactive | inactive | 22.2 µM | > 80 | inactive | inactive
CC1(C)[C@@H](O)CC[C@]2(C)C3=C(CC[C@@H]12)CO[C@H](C1=CCOC1=O)C3 | 12.2 | inactive | inactive | – | > 80 | inactive | inactive
C[C@@H]1O[C@@H](O[C@H]2[C@H](O[C@H]3CC[C@]4(C)C5=C(CC[C@H]4C3(C)C)CO[C@H](C3=CCOC3=O)C5)O[C@H](CO)[C@@H](O)[C@@H]2O)[C@H](O)[C@H](O)[C@H]1O [ALPINDENOSIDE A] | 34.2 | inactive | inactive | > 200 µg/mL | > 80 | inactive | inactive
C[C@@H]1O[C@@H](O[C@H]2[C@H](O[C@H]3CC[C@]4(C)C5=C(CC[C@H]4C3(C)C)CO[C@@H](C3=CCOC3=O)C5)O[C@H](CO)[C@@H](O)[C@@H]2O)[C@H](O)[C@H](O)[C@H]1O [ALPINDENOSIDE B] | 49.3 | inactive | inactive | > 200 µg/mL | > 80 | inactive | inactive
C[C@@H]1O[C@@H](O[C@H]2[C@H](O[C@H]3CC[C@]4(C)[C@@H]5C[C@H](C6=CCOC6=O)OC(O)[C@@H]5CC[C@H]4C3(C)C)O[C@H](CO)[C@@H](O)[C@@H]2O)[C@H](O)[C@H](O)[C@H]1O (stereo partly specified) [ALPINDENOSIDE C] | 38 | inactive | inactive | > 200 µg/mL | > 80 | inactive | inactive
CC(=O)OC[C@H]1O[C@@H](O[C@H]2CC[C@]3(C)[C@H]4C[C@H](C5=CCOC5=O)OC(O)[C@@H]4CC[C@H]3C2(C)C)[C@H](O[C@@H]2O[C@@H](C)[C@H](O)[C@@H](O)[C@H]2O)[C@@H](O)[C@@H]1O (stereo partly specified) [ALPINDENOSIDE D] | 30 | inactive | inactive | > 200 µg/mL | > 80 | inactive | inactive
CC1(C)[C@@H](O)CC[C@]2(C)C3=C(CC[C@@H]12)CO[C@@H](C1=CCOC1=O)C3 [AULACOCARPINOLIDE] | 44.6 | inactive | inactive | – | > 80 | inactive | inactive
C=C(CO)[C@H]1C[C@@H]2[C@@H](CC[C@H]3C(C)(C)[C@@H](O[C@@H]4O[C@H](CO)[C@@H](O)[C@H](O)[C@H]4O[C@@H]4O[C@@H](C)[C@H](O)[C@@H](O)[C@H]4O)CC[C@]23C)[C@H]1O [NORALPINDENOSIDE A] | 31.8 | inactive | inactive | > 200 µg/mL | > 80 | inactive | inactive
C=C(C)[C@H]1C[C@@H]2[C@@H](CC[C@H]3C(C)(C)[C@@H](O[C@@H]4O[C@H](CO)[C@@H](O)[C@H](O)[C@H]4O[C@@H]4O[C@@H](C)[C@H](O)[C@@H](O)[C@H]4O)CC[C@]23C)[C@H]1O [NORALPINDENOSIDE B] | 44.3 | inactive | inactive | > 200 µg/mL | > 80 | inactive | inactive
O=c1c(O)c(-c2ccc(O)c(O)c2)oc2cc(O)cc(O)c12 [QUERCETIN] | 9.6 | – | – | 18 µM | – | – | –
